Measurements published in the EternaBench riboswitch data.

Tested on: MS2 coat protein
Assay: apparent Kd, MS2 coat protein; higher = weaker binding; RNA-MaP array; FMN 200 µM where present
In short: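 The titrant was SNAP-549-labelled MS2 coat protein, run from 0.7 or 1.5 nM in doubling steps to 3 µM. It was applied to designs transcribed by stalled E. coli RNA polymerase on Illumina sequencing-chip clusters, without ligand first and then with constant ligand, in 100 mM Tris-HCl pH 7.5, 80 mM KCl, 4 mM MgCl2, BSA, DTT, yeast tRNA and Tween-20. The apparent Kd is the median of filtered per-cluster binding-curve fits, with green signal normalised to red-channel RNA signal and control-cluster median Fmax.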

[1] = designed as: ON switch for flavin mononucleotide, no ligand
[2] = ligand present: flavin mononucleotide, designed as: ON switch for flavin mononucleotide
[3] = designed as: OFF switch for flavin mononucleotide, no ligand
[4] = ligand present: flavin mononucleotide, designed as: OFF switch for flavin mononucleotide

Row | Sequence | apparent Kd [1] [nM] | apparent Kd [2] [nM] | apparent Kd [3] [nM] | apparent Kd [4] [nM]
1 | GGACAUUUACAGAAGGGCAAGUUAGAUAGUGAAUAUUUAGAUCUGACUUGCAGGAUAUGUUGAACAUGAGGAUCACCCAUGUCC | 13.7 | 10.8 |  | 
2 | GUAGCAUACCGAGGAUAUUCAGGGCUUAAAUAAACAUGAGGAUCACCCAUGUGGCGAAAGCCUAGGGAGAAGGCGGAAUGCUAC | 14.6 | 13.4 |  | 
3 | GGUGUGAGGCAGGAUAUGCUAUAUGUAAGUAAUGCAGAAGGGUCUACAUGAGGAUCACCCAUGUGUGCGGUAGA |  |  | 105 | 311
4 | AUACAUGAGGAUCACCCAUGUAAUUAAUUAACUAGUAAGAUCUAGGAUAUCAGCUCGAUUAGAGCUGAGAAGGAGAUCACAUGU | 34.7 | 16.9 |  | 
5 | UUACCUCAUGAGAAGGACAUGAGGAUCACCCAUGUAGGAUAUCGUGGGAGACUGGUAUUGAAUCUUCGGAUUCAAUACCUGUCU | 454 | 27.9 |  | 
6 | GGACAUGUCGUUUACAUGAGGAUCACCCAUGUCGAUAGACAUGAGGAUAUCGAUACAAAUUGUAUCGAGAAGGCAUGCAUGUCC | 91.2 | 23.5 |  | 
7 | CGGUCGAUGUAAGGAUAUCGACUGGAAUACAGUCGAGAAGGUACAUGAGGAUCACCCAUGUAAUCCUAAUAAUAAUAACGACCG |  |  | 11.1 | 17.4
8 | AUUCGUGAGUAGGAUAUGCUGUUGCCAGAACGAGUAGAAGGACUCACAUGAGGAUCACCCAUGUGGUGUCUAAG |  |  | 19.9 | 170
9 | UUGGACGUCUUAGGAUAUGUAGGAUAUUCCUACAUGAGGAUCACCCAUGUUGACAUGGAAGAAGGACAGAAGGACGAUGUCCAU | 418 | 11.2 |  | 
10 | UCGCUUGAAGGAUAUACGAUUCGUUGUGUUCGUGUCACCUGACAUGAGGAUCACCCAUGUAGAAGGUCACGCAG |  |  | 18.6 | 24.6
11 | UUACUAUUACAGAAGGUUAAAUAAUAUAUAAAUGAAGGAUAUGUAACAUGAGGAUCACCCAUGUUUCACCCACAUGAGGAUCAC |  |  | 13.9 | 12
12 | AUCAGCUCGUCAGGAUAUACGUCACUGCGUCAGCAGUGUGGUAAGAUCACAUGAGGAUCACCCAUGUAGAAGGGACGAGCGGAU |  |  | 14.3 | 279
13 | GUGUCGUCAGGAUAUCCUACAUAACUAUCGUUGUUACCAUUGGAGAAGGGACAUGAGGAUCACCCAUGUUUUCC |  |  | 19.3 | 19.7
14 | AAAACAUGAGGAUCACCCAUGUUAAGAUCGGUUAAUAGAAGUGAGGAUAUACGAAGUUAAAGCUGGUAGAAGGCACUGGGUACA | 29.2 | 26.5 |  | 
15 | AGAUAGGACAGAGGAUAUACGUGCUAGAGAUACUAGCAAAAUUUCCUCACAUGAGGAUCACCCAUGUAGAAGGCUGUCCUAUCG |  |  | 15.6 | 436
16 | GCCGGGUAGGCAGGAUAUCCUCGCGCAAACACAUGAGGAUCACCCAUGUACACAAAACGUGAUAUGGAGAAGGGCUGACCCGCA | 33.9 | 5.84 |  | 
17 | AGAGUGUCAGGAUAUCCUGCUGUGCGGAAUAUGUAUUCACGGGAGAAGGGACAUGAGGAUCACCCAUGUUUGAG |  |  | 20.6 | 20.8
18 | GCCGGUUACACAGGAUAUCCCAUGUCGACGGCGACAUGAGGAUCACCCAUGUCCUGGACGGGUUAGGAGAAGGGUGUAAAAUGC | 110 | 51.8 |  | 
19 | GGGAAGUAAGGAUAUGCUGCUCGUCACUUGCGUGAUGAGUAGCAGAAGGUACAUGAGGAUCACCCAUGUAAAGA |  |  | 29.7 | 26.9
20 | CGGAUGUCAGGAUAUCGUGCAUACAACGAAAGUUCUAUGUGCGAGAAGGGACAUGAGGAUCACCCAUGUUACGG |  |  | 252 | 588
21 | UAUUAAACAUAGGAUAUCGAAUAAAUCAUUUAACGAGAAGGAUGAACAUGAGGAUCACCCAUGUGGUAUCAUGG |  |  | 246 | 256
22 | CGCUAAGAGAACGAUACGAGAAGACAUGAGGAUCACCCAUGUAGAAGGACAACGGAAUAAACGUUGUAGGAUAUACAUUUAGCG |  |  | 16.9 | 19.8
23 | UAACAUACAAAUAUACAUGAGGAUCACCCAUGUUUGUUGGGAAGAAGGGUAACUAUAUUACAUAUACAGGAUAUUUAACAUACU | 15.1 | 11.7 |  | 
24 | UAUUUAAGAGGAUAUACAUGAGGAUCACCCAUGUGUGUCUAUACGCGUGAUUUUUCAUGUAGAAGGCUUGGGUA |  |  | 160 | 60.5
25 | AAAACCUCAUGAGGAUAUCCAACAUGAGGAUCACCCAUGUUAGUCUCAGUACUAGGUACUUGAGAGGAGAAGGCAUGCCAGGGC | 123 | 36.2 |  | 
26 | AACAAGUGAGGAUAUGAAAAUACAACAAACAAACAUCUACAUCAGAAGGCACAUGAGGAUCACCCAUGUUAAUC |  |  | 20.9 | 23.2
27 | CAUUUACAGGGAGGAUAUACAUGAGGAUCACCCAUGUCAUCAUAUGAUAUUUCUUUUGUAUGAGUGUAGAAGGCCCAACUACCA |  |  | 19.2 | 18.4
28 | CUCGCAGUAAUAGGAUAUCCACAUCCGUGGCCUGUGUGUGACUUAACAUGAGGAUCACCCAUGUUGGAGAAGGAUUACUCAAUA |  |  | 728 | 178

Row | Sequence | apparent Kd [1] [nM] | apparent Kd [2] [nM] | apparent Kd [3] [nM] | apparent Kd [4] [nM]
29 | AAACAGGGAGGAUAUACAUGAGGAUCACCCAUGUUCGAGCGUCCUUGAACUACCUCAGGUAGAAGGCCCUAAUU |  |  | 372 | 112
30 | GGAUCGUAUGUCAGGAUAUGCCACUGGAUACAGUGGUAGAAGGGACAUGAGGAUCACCCAUGUCCUACCGAUCC |  |  | 12.5 | 14.4
31 | GCGAAUUAGUGAGGAUAUACAUAAUUUAAAACUGUAGAAGGCACAAUCCUCAAGACAUGAGGAUCACCCAUGUGAUAUUAAGCU |  |  | 46 | 158
32 | UUCGUGCAGCUUUGCUGUACGCGUACAUGAGGAUCACCCAUGUAGGAUAUGGUAGGCAUUGCUUACUAGAAGGAUAGUGUGAUC |  |  | 124 | 32.2
33 | GCAACGCCUGACAUGAGGAUCACCCAUGUUAGAUUGUUAUGUCAGGAUAUAGUCUAGAAACUAGACUAGAAGGGAUAUGUUGCU | 1010 | 161 |  | 
34 | CGAUCGUGUAGAGGAUAUGUUAAACAUGAGGAUCACCCAUGUAAGGUAGAAAUUUUUAUUAACAUACAGAAGGCUACACGAUCG |  |  | 8.08 | 5.66
35 | UUAUUAUAUGAAGGAUAUACUUAACAUGAGGAUCACCCAUGUGGUGUUGUGAGUGAGUGAGUUUAGUAGAAGGUCAAUUCUUUU |  |  | 425 | 623
36 | AUCUAAGAAUUAAUUGUGACUGACAGAAGGCAAUAGUAUGUGACCGACAUGAGGAUCACCCAUGUUGAGGAUAUGUCUUGCUAC |  |  | 7.02 | 22.4
37 | GAGUGGCAAGGAUAUACAGUGGAGAGGAUGGCAAGAGGUGGACAUGAGGAUCACCCAUGUAGAAGGUGCAGAGA |  |  | 154 | 235
38 | UGGUACAUGGGAGGAUAUGGGUUGAUAACAUGAGGAUCACCCAUGUUAAAAUGCCGAAAGGCAAACUAGAAGGCCCAUGUACCU | 443 | 32.2 |  | 
39 | AUGGUGUGAUAGGAUAUUGCUGGGUCAACCUUUUAAGAAGGGUCUACAUGAGGAUCACCCAUGUGGGUGUCCCU |  |  | 65.3 | 60.2
40 | UUGAAUUGAAACAUGAGGAUCACCCAUGUGUCAUAAUUGACAUAGGAUAUGCUUAUACUUUUAAAGCAGAAGGAUGACGAUACU | 23.8 | 8.8 |  | 
41 | GUGUACAUUCGAGGAUAUCGGAGAGAGAUCAUUCGAGAAGGCGAUUCAUGAUGUAUUAUCCUGGACAUGAGGAUCACCCAUGUG | 109 | 74.6 |  | 
42 | CGGGCUGCUGUGAGGAUAUGCCUGUGGGUGCGUGGGUAGAAGGCACAUGAGGAUCACCCAUGUCCUGCAGCUCG |  |  |  | 717
43 | UAGUAUAAGGGCAUUAAACAUGAGGAUCACCCAUGUACGAUAGAGGAUAUGCAUUUCAGUUGAGAGUAGAAGGUUAGAGAAGGG |  |  | 44.5 | 46.3
44 | CGCUCAAUUCUUUAGGUUAGAAUCAGAAGGCGUAACAUGAGGAUCACCCAUGUAUAGAAGUGUAACGAGGAUAUGAAUUGAGCG |  |  | 8.86 | 8.25
45 | CUUUUGUGAGGAUAUCAUUAGUAAAUAAAUAAAAUUACUACUGAGAAGGCACAUGAGGAUCACCCAUGUUCCUC |  |  | 33.9 | 159
46 | CUUUAAGUCGAGAAGGACAUGAGGAUCACCCAUGUAGGAUAUCGAUUAGCUUACAACCCGAGCCGCAUUGGUAUGACUGGUGGG | 12.9 | 6.23 |  | 
47 | GUCACCUCGUGAGGAUAUACAACACUGCUUCGGCAGUGUAUUAAGAUCACAUGAGGAUCACCCAUGUAGAAGGCACGAGCUGAU |  |  | 17.2 | 221
48 | CGUUCACAUGAGGAUCACCCAUGUCAGAUUUGGUCAGGAUAUGGUCGGCUUCCGCUAUUGCCAGAAGGGACUGUUG | 30.5 | 23.9 |  | 
49 | AAUAACAGAGGAUAUACUGUUUUAUGUGUUUGUUAUUUUGAACAUGAGGAUCACCCAUGUAGAAGGCUGAGUAA |  |  | 27.8 | 28.4
50 | UUGGACGUCGUAGGAUAUGUAGGAUAUUCCUACAUGAGGAUCACCCAUGUUGACAUGGAAGAAGGACAGAAGGGCGAUGUCCAU | 352 | 5.27 |  | 
51 | AUUGUGUUAGGAUAUGCUUAUGGUGGAUAGUCCAGUAUGAUGUAGAAGGGACAUGAGGAUCACCCAUGUGCUGA |  |  | 46.9 | 48.5
52 | UUGAUGUCAUCAGGAUAUAGUAUUUAAGACAUAUAUUUUUUCAAACAUGAGGAUCACCCAUGUCGCUAGAAGGGAUUAUAGAUU |  |  | 41 | 35.6
53 | GGAGCUCAGAUUAACAUGAGGAUCACCCAUGUCUUUUGACAUGAGGAUAUGGAUCCUAAUUGGAUCCAGAAGGCAUGGAGCUCC | 1590 | 126 |  | 
54 | CUUUAGUGAGGAUAUGUGGCUUCGAUCGUGAGAUCGAGGCUACAGAAGGCACAUGAGGAUCACCCAUGUUCCUU |  |  | 14.5 | 32.9
55 | UGGUACUAGGGAGGAUAUGGGAAGAUACAUGAGGAUCACCCAUGUUUAAGAAUGCCGAGCGGCAACUAGAAGGCCCUAGUACCU | 479 | 20.8 |  | 
